Data from ChEMBL document CHEMBL4177526, “Discovery and structure activity relationship of the first potent cryptosporidium FIKK kinase inhibitor” (Bioorg Med Chem, 2017).

Key:
[1] = biological target: Serine/threonine-protein kinase PAK 5 (Homo sapiens) (UniProt Q9P286); test: Inhibition of human PAK5 (2 to 719 residues) assessed as residual activity at 500 nM in presence of 33P-ATP by filter binding assay relative to control
[2] = biological target: Mitogen-activated protein kinase 13 (Homo sapiens) (UniProt O15264); test: Inhibition of human p38delta (1 to 365 residues) assessed as residual activity at 500 nM in presence of 33P-ATP by filter binding assay relative to control
[3] = biological target: Receptor tyrosine-protein kinase erbB-4 (Homo sapiens) (UniProt Q15303); test: Inhibition of human HER4 (706 to 991 residues) assessed as residual activity at 500 nM in presence of 33P-ATP by filter binding assay relative to control
[4] = biological target: Serine/threonine-protein kinase PLK1 (Homo sapiens) (UniProt P53350); test: Inhibition of human PLK1 (1 to 603 residues) assessed as residual activity at 500 nM in presence of 33P-ATP by filter binding assay relative to control
[5] = biological target: Serine/threonine-protein kinase pim-3 (Homo sapiens) (UniProt Q86V86); test: Inhibition of human PIM3 (2 to 326 residues) assessed as residual activity at 500 nM in presence of 33P-ATP by filter binding assay relative to control
[6] = biological target: Aurora kinase B (Homo sapiens) (UniProt Q96GD4); test: Inhibition of human Aurora B (1 to 344 residues) assessed as residual activity at 500 nM in presence of 33P-ATP by filter binding assay relative to control
Aurora kinase B (Homo sapiens), sequence (Q96GD4 whole entry, the tested form may be a part, canonical isoform): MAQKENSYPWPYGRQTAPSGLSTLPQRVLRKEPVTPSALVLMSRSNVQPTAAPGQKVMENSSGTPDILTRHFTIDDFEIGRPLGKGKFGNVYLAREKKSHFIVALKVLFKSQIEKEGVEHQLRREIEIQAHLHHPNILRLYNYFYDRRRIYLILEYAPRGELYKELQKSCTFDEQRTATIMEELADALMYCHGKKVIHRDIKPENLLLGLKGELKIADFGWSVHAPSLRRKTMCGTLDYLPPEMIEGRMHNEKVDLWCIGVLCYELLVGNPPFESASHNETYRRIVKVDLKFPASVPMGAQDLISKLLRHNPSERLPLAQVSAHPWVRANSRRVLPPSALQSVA

[7] = biological target: Casein kinase I isoform delta (Homo sapiens) (UniProt P48730); test: Inhibition of human CK1delta (1 to 415 residues) assessed as residual activity at 500 nM in presence of 33P-ATP by filter binding assay relative to control
[8] = Inhibition of recombinant Cryptosporidium parvum FIKK using RRRAPSFYRK peptide as substrate by NADH coupled LDH-PK ATPase assay
[9] = system: TGF-beta receptor type-1 (Homo sapiens), P36897 [T204D]; test: Inhibition of human TGFbetaR1 T204D mutant (200 to 501 residues) assessed as residual activity at 500 nM in presence of 33P-ATP by filter binding assay relative to control
TGF-beta receptor type-1 (Homo sapiens), P36897 [T204D], sequence (P36897 whole entry T204D, the tested form may be a part): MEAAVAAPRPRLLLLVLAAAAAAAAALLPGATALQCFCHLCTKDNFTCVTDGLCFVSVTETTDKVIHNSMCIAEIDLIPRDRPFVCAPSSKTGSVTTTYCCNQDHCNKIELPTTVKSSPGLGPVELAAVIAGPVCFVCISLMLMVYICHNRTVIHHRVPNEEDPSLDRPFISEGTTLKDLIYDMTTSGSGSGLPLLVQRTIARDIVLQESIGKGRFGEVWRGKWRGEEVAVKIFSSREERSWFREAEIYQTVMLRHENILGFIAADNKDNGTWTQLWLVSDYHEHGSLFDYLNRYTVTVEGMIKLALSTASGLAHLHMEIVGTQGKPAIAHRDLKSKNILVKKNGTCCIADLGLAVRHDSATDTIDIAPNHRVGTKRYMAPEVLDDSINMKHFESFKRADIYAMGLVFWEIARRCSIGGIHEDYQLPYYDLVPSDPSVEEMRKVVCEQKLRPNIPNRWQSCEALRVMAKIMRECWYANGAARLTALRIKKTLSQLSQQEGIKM

[10] = biological target: Ephrin type-A receptor 2 (Homo sapiens) (UniProt P29317); test: Inhibition of human EPHA2 (591 to 976 residues) assessed as residual activity at 500 nM in presence of 33P-ATP by filter binding assay relative to control
[11] = biological target: Inhibitor of nuclear factor kappa-B kinase subunit epsilon (Homo sapiens) (UniProt Q14164); test: Inhibition of human IKKepsilon (1 to 716 residues) assessed as residual activity at 500 nM in presence of 33P-ATP by filter binding assay relative to control
[12] = biological target: Angiopoietin-1 receptor (Homo sapiens) (UniProt Q02763); test: Inhibition of human TIE2 (771 to 1124 residues) assessed as residual activity at 500 nM in presence of 33P-ATP by filter binding assay relative to control
[13] = biological target: Insulin-like growth factor 1 receptor (Homo sapiens) (UniProt P08069); test: Inhibition of human IGF1R (954 to 1367 residues) assessed as residual activity at 500 nM in presence of 33P-ATP by filter binding assay relative to control
[14] = biological target: MAP kinase-activated protein kinase 3 (Homo sapiens) (UniProt Q16644); test: Inhibition of human MAPKAPK3 (2 to 382 residues) assessed as residual activity at 500 nM in presence of 33P-ATP by filter binding assay relative to control
[15] = biological target: Mitogen-activated protein kinase kinase kinase kinase 5 (Homo sapiens) (UniProt Q9Y4K4); test: Inhibition of MAP4K5 (unknown origin) assessed as residual activity at 500 nM relative to control
Mitogen-activated protein kinase kinase kinase kinase 5 (Homo sapiens), sequence (Q9Y4K4 whole entry, looked up): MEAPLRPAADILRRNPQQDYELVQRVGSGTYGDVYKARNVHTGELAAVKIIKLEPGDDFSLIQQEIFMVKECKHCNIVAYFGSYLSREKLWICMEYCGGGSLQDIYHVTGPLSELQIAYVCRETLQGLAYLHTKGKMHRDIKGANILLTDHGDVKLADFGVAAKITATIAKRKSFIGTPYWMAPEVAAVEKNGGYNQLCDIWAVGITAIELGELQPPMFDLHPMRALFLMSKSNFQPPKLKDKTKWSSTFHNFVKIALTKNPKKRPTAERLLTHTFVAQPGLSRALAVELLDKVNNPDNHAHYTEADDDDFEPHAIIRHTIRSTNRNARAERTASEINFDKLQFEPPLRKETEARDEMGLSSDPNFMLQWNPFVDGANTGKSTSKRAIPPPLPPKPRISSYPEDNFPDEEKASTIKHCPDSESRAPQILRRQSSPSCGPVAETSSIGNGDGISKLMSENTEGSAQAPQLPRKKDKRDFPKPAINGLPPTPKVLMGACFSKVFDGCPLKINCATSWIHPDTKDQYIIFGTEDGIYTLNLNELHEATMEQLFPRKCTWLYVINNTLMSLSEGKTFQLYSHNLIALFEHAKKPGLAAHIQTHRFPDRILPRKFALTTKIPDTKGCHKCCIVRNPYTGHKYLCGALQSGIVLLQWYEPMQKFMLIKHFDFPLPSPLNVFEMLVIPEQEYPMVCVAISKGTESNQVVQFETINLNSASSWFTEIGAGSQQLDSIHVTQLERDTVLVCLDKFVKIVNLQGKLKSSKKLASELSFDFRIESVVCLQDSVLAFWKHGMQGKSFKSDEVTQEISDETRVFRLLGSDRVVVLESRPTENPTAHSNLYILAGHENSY

[16] = biological target: Vascular endothelial growth factor receptor 2 (Homo sapiens) (UniProt P35968); test: Inhibition of human VEGFR2 (unknown origin) at 500 nM relative to control
Vascular endothelial growth factor receptor 2 (Homo sapiens), sequence (P35968 whole entry, looked up, the tested form may be a part): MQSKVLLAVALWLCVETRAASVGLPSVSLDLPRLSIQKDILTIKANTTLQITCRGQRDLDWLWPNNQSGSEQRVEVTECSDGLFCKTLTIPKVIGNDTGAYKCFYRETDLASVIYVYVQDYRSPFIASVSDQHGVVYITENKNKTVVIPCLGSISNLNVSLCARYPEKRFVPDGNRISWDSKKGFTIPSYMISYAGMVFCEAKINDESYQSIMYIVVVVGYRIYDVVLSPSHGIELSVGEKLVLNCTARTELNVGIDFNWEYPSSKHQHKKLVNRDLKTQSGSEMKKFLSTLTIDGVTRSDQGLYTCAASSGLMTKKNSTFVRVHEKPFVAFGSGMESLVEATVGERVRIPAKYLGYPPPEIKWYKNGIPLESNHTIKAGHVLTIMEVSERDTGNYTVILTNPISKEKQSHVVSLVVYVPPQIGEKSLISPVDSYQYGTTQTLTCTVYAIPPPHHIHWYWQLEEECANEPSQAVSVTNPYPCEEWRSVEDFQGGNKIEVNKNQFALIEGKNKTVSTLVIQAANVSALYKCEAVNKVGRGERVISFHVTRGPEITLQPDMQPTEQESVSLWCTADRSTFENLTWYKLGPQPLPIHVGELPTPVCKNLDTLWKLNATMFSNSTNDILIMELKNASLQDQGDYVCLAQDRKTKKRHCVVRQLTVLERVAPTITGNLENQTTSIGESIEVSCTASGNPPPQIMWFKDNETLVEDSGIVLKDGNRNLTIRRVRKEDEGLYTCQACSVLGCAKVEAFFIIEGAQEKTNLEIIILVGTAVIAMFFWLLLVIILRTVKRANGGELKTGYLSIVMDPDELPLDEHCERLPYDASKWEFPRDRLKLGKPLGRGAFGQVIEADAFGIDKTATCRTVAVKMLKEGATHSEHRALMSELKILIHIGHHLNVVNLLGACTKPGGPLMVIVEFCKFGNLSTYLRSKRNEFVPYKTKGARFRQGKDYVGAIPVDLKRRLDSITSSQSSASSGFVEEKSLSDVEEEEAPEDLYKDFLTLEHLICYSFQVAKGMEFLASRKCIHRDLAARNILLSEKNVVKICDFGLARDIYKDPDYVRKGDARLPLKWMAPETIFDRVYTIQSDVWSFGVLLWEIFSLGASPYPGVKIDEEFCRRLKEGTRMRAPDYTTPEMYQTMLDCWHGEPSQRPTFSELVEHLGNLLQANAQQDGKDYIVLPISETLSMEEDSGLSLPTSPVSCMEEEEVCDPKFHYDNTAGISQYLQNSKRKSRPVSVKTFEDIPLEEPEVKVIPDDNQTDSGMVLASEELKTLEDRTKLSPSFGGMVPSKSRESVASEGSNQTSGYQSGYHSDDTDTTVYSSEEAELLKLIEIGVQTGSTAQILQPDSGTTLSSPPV

[17] = biological target: Serine/threonine-protein kinase MARK1 (Homo sapiens) (UniProt Q9P0L2); test: Inhibition of human MARK1 (2 to 795 residues) assessed as residual activity at 500 nM in presence of 33P-ATP by filter binding assay relative to control
[18] = system: RAC-alpha serine/threonine-protein kinase (Homo sapiens), P31749 [S473D]; test: Inhibition of human PKBalpha S473D mutant (118 to 480 residues) assessed as residual activity at 500 nM in presence of 33P-ATP by filter binding assay relative to control
[19] = system: Cryptosporidium parvum; test: Antiparasitic activity against Cryptosporidium parvum Iowa oocysts infected in human HCT8 cells pretreated prior to infection measured after 48 hrs by fluorescein labeled Vicia villosa lectin/Hoechst 33258 staining based epifluorescence microscopic analysis; type: functional, organism-based; details: Cryptosporidium parvum, Iowa, HCT-8; read-out: EC50
Method in brief: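 HCT-8 cells grown in RPMI-1640 with 10% heat-inactivated FBS and penicillin. Three-fold compound dilutions in culture medium were added to confluent cells before about 5500 excysted C. parvum Iowa oocysts per well. After 48 h, cells were fixed with 4% paraformaldehyde and permeabilized. Vacuoles were stained with fluorescein-Vicia villosa lectin (1.33 µg/mL, 1 h, 37 °C) and nuclei with Hoechst 33258, then imaged by epifluorescence microscopy.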

[20] = biological target: Serine/threonine-protein kinase BRSK1 (Homo sapiens) (UniProt Q8TDC3); test: Inhibition of human BRSK1 (2 to 778 residues) assessed as residual activity at 500 nM in presence of 33P-ATP by filter binding assay relative to control
[21] = biological target: Mitogen-activated protein kinase kinase kinase 9 (Homo sapiens) (UniProt P80192); test: Inhibition of human MLK1 (132 to 413 residues) assessed as residual activity at 500 nM in presence of 33P-ATP by filter binding assay relative to control
[22] = biological target: Mitogen-activated protein kinase 9 (Homo sapiens) (UniProt P45984); test: Inhibition of human JNK2 (1 to 424 residues) assessed as residual activity at 500 nM in presence of 33P-ATP by filter binding assay relative to control
[23] = biological target: Mitogen-activated protein kinase 3 (Homo sapiens) (UniProt P27361); test: Inhibition of human ERK1 (2 to 379 residues) assessed as residual activity at 500 nM in presence of 33P-ATP by filter binding assay relative to control
Mitogen-activated protein kinase 3 (Homo sapiens), sequence (P27361 whole entry, the tested form may be a part): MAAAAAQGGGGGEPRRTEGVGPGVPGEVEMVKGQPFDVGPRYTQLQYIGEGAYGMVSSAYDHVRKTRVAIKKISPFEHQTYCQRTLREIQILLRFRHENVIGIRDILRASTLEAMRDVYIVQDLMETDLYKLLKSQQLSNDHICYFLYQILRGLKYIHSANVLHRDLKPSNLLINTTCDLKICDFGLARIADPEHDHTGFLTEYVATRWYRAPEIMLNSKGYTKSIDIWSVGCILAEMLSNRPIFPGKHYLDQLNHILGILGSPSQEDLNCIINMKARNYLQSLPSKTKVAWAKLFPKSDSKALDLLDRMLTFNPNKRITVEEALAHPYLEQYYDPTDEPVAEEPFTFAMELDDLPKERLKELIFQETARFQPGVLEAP

[24] = biological target: Tau-tubulin kinase 2 (Homo sapiens) (UniProt Q6IQ55); test: Inhibition of human TTBK2 (1 to 450 residues) assessed as residual activity at 500 nM in presence of 33P-ATP by filter binding assay relative to control
Tau-tubulin kinase 2 (Homo sapiens), sequence (Q6IQ55 whole entry, the tested form may be a part): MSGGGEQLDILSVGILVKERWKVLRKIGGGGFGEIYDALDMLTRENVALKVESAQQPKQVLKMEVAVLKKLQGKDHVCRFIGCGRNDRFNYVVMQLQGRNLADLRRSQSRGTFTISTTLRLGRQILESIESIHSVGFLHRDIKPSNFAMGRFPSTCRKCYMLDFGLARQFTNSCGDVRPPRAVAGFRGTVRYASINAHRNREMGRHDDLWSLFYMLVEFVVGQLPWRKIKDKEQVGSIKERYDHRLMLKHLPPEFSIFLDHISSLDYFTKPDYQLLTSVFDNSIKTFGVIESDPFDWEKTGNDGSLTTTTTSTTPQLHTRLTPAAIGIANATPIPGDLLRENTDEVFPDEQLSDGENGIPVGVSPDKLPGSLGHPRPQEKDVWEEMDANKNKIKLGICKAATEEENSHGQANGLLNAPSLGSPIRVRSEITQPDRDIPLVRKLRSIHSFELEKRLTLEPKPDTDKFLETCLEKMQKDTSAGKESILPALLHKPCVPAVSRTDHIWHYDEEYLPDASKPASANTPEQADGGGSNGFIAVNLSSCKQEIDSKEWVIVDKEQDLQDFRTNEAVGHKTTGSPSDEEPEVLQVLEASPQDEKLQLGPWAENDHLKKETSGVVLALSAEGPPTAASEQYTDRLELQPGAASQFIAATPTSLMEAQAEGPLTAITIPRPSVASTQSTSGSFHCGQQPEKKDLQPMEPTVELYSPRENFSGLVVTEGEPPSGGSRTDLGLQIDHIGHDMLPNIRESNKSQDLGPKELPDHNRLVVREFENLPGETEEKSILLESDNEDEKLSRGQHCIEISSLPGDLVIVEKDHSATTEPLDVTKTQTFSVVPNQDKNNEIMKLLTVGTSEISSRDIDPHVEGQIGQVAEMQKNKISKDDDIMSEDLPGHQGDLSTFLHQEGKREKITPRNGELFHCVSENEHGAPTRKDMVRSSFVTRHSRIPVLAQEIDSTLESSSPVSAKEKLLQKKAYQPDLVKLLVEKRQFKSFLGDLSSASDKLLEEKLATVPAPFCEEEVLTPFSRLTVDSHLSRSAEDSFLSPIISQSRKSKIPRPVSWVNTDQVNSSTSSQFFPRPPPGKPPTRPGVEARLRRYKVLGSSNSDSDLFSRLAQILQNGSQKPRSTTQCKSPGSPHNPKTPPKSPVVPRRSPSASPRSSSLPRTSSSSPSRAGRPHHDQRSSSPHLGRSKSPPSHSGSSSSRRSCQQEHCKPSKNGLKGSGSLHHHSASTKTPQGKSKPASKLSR

[25] = biological target: Serine/threonine-protein kinase 33 (Homo sapiens) (UniProt Q9BYT3); test: Inhibition of human STK33 (1 to 514 residues) assessed as residual activity at 500 nM in presence of 33P-ATP by filter binding assay relative to control

SMILES: Cc1cccc(-c2nc(N)sc2-c2ccc3ncccc3n2)c1
- Activity [1]: 107%
- Activity [2]: 113%
- Activity [3]: 60%
- Activity [4]: 107%
- Activity [5]: 91%
- Activity [6]: 89%
- Activity [7]: 97%
- IC50 [8]: 0.0002 µM
- Activity [9]: 14%
- Activity [10]: 99%
- Activity [11]: 101%
- Activity [12]: 106%
- Activity [13]: 104%
- Activity [14]: 100%
- Activity [15]: 148%
- inhibition [16]: 59%
- Activity [17]: 91%
- Activity [18]: 115%
- EC50 [19]: 2.6 µM
- Activity [20]: 111%
- Activity [21]: 106%
- Activity [22]: 79%
- Activity [23]: 106%
- Activity [24]: 125%
- Activity [25]: 97%
